Test results taken from ChEMBL document CHEMBL3392957, “The discovery of 1,2,3,9b-tetrahydro-5H-imidazo[2,1-a]isoindol-5-ones as a new class of respiratory syncytial virus (RSV) fusion inhibitors. Part 1” (Bioorg Med Chem Lett, 2015).
≈ marks a conversion by molar mass, not a printed value.

Assays:
[1] = Lipophilicity, log D of the compound in octanol saturated mobile phase at pH 7.4 by chromatographic method; assay type: physicochemical
Method in brief: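 Effective logD determined chromatographically on a SUPELCOSIL LC-ABZ column with octanol-saturated mobile phase, pH 7.4.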

[2] = Kinetic solubility of the compound at pH 2 by nephelometry; assay type: physicochemical; conditions: buffer, read-out: Kinetic_solubility
Method in brief: (§1)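 Kinetic solubility by nephelometry, at pH 2 and pH 6.5; reported as a range in μg/mL.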

[3] = tested on: Respiratory syncytial virus; assay: Antiviral activity against Respiratory syncytial virus A2 infected in human Hep2 cells assessed as inhibition of virus-induced cytopathicity after 5 days by MTT assay relative to alpha-1-acid glycoprotein; assay type: functional, HEp-2
Method in brief: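 RSV A2 CPE assay in HEp2 cells (moi 0.01, 5 days, 37 °C, MTT read-out at 540 nm) run with alpha-1-acid glycoprotein at 1.5 mg/mL; result expressed as fold shift in EC₅₀ versus the assay without AAG.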

[4] = Cytotoxicity against human Hep2 cells after 5 days by MTT assay; assay type: cell-based, HEp-2
Method in brief: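 Uninfected HEp2 cells (1.0 × 10⁴/well) with serially diluted compound, 5 days at 37 °C in 5% CO₂; viability by MTT (1 mg/ml, 2 h), isopropanol, absorbance 540 nm; CC₅₀ by non-linear regression.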

[5] = tested on: Respiratory syncytial virus; assay: Antiviral activity against Respiratory syncytial virus B1 infected in human Hep2 cells assessed as inhibition of virus-induced cytopathicity after 5 days by MTT assay; assay type: functional, organism-based; conditions: B1, HEp-2, 120 h
Method in brief: (§2)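 HEp2 cells (1.0 × 10⁴/well) infected at low moi (e.g. RSV A2 at moi 0.01) and added to serially diluted compound; 5 days at 37 °C, 5% CO₂. CPE read by MTT (1 mg/ml, 2 h, 37 °C), isopropanol, absorbance 540 nm; EC₅₀ by non-linear regression. SD given where n > 2.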

[6] = Elimination half life in Sprague-Dawley rat at 20 mg/kg, po as suspension with carboxymethylcellulose; conditions: in vivo, read-out: beta t1/2 (converted)
[7] = Kinetic solubility of the compound at pH 6.5 by nephelometry; assay type: physicochemical; conditions: buffer, read-out: Kinetic_solubility; method in brief: as §1
[8] = tested on: Respiratory syncytial virus; assay: Antiviral activity against Respiratory syncytial virus A2 infected in human Hep2 cells assessed as inhibition of virus-induced cytopathicity after 5 days by MTT assay; assay type: functional, organism-based; conditions: A2, HEp-2, 120 h; method in brief: as §2
[9] = Cmax in Sprague-Dawley rat at 20 mg/kg, po as suspension with carboxymethylcellulose; conditions: in vivo
[10] = tested on: Respiratory syncytial virus; assay: Antiviral activity against wild-type Respiratory syncytial virus A Long infected in human Hep2 cells assessed as inhibition of virus-induced cytopathicity after 5 days by MTT assay; assay type: functional, organism-based; conditions: HEp-2, 120 h; method in brief: as §2
[11] = Apparent volume of distribution in Sprague-Dawley rat at 2.0 mg/kg, iv as solution in 5% glucose and 10% DMSO; conditions: in vivo, read-out: Vz
[12] = Elimination half life in Sprague-Dawley rat at 2.0 mg/kg, iv as solution in 5% glucose and 10% DMSO; conditions: in vivo, read-out: beta t1/2 (converted)
[13] = Total clearance in Sprague-Dawley rat at 2.0 mg/kg, iv as solution in 5% glucose and 10% DMSO; conditions: in vivo
[14] = Oral bioavailability in Sprague-Dawley rat at 19 mg/kg as suspension with carboxymethylcellulose; assay type: ADME, organism-based; conditions: in vivo, 20 mg/kg, in the assay text read “20 mg/kg” for “19 mg/kg”
Method in brief: (§3)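 Male Sprague-Dawley rats, n = 2, given a single oral dose. Plasma pharmacokinetics were analysed for Cmax (µM), terminal half-life (hr) and oral bioavailability F (%). The oral bioavailability estimate draws on a separate intravenous arm, also with n = 2 rats.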

[15] = Cmax in Sprague-Dawley rat at 19 mg/kg, po as suspension with hydroxypropylmethylcellulose; assay type: ADME, organism-based; parameters: dose 19 mg/kg, route oral; conditions: in vivo; method in brief: as §3
[16] = Elimination half life in Sprague-Dawley rat at 19 mg/kg, po as suspension with hydroxypropylmethylcellulose; assay type: ADME, organism-based; parameters: dose 19 mg/kg, route oral; conditions: in vivo, read-out: beta t1/2; method in brief: as §3
[17] = Total clearance in Sprague-Dawley rat at 2.0 mg/kg, iv in 0.1 M capsitol and 10 to 12.5 % DMSO; conditions: in vivo
[18] = Plasma protein binding in rat; assay type: ADME, cell-free; conditions: read-out: PPB (converted)
[19] = Oral bioavailability in Sprague-Dawley rat at 19 mg/kg as suspension with hydroxypropylmethylcellulose; assay type: ADME, organism-based; conditions: in vivo; method in brief: as §3
[20] = Apparent volume of distribution in Sprague-Dawley rat at 2.0 mg/kg, iv in 0.1 M capsitol and 10 to 12.5 % DMSO; conditions: in vivo, read-out: Vz
[21] = Elimination half life in Sprague-Dawley rat at 2.0 mg/kg, iv in 0.1 M capsitol and 10 to 12.5 % DMSO; conditions: in vivo, read-out: beta t1/2
[22] = tested on: Respiratory syncytial virus; assay: Selectivity ratio of EC50 for Respiratory syncytial virus A Long harboring F protein D489Y mutant infected in human Hep2 cells to EC50 for wild-type Respiratory syncytial virus A Long infected in human Hep2 cells

Structure (SMILES) | CC50 at 120 h [4] [µM] | EC50 [8] [µM] | also measured
O=C(c1ccc(F)cc1)N1CCN2C(=O)c3cc[n+]([O-])cc3C12c1ccc(Cl)cc1 (racemic) | > 47 | 0.25 | chromatographic logD [1]: 2.3; solubility kinetic [2]: 50 µg/mL (≈ 118 µM); fold change (FC) [3]: <10; EC50 [5]: 0.91 µM; half-life [6]: 5.6 h; solubility kinetic [7]: 25 µg/mL (≈ 59 µM); Cmax [9]: 23 µM; EC50 [10]: 0.12 µM; Vd [11]: 1.3 L/kg; half-life [12]: 6.5 h; clearance [13]: 2.4 mL/min/kg; bioavailability [14]: 89%
O=C(c1ccc(F)cc1)N1CCN2C(=O)c3ccncc3C12c1ccc(Cl)cc1 (racemic) | > 49 | 0.23 | chromatographic logD [1]: 2.8; solubility kinetic [2]: 25 µg/mL (≈ 61.3 µM); Cmax [15]: 6.3 µM; fold change (FC) [3]: <10; half-life [16]: > 24 h; EC50 [5]: 0.68 µM; clearance [17]: 2.7 mL/min/kg; solubility kinetic [7]: 12.5 µg/mL (≈ 30.6 µM); fraction unbound [18]: 0.27; bioavailability [19]: 28%; Vd [20]: 6 L/kg; half-life [21]: > 24 h; EC50 [10]: 0.22 µM
Cc1nnnn1/N=C/c1ccc(O)c(C(c2ccc(O)cc2)c2cc(/C=N/n3nnnc3C)ccc2O)c1 |  |  | Ratio EC50 [22]: >1400
O=C(c1ccc(F)cc1)N1CCN2C(=O)c3ccccc3C12c1ccc(F)cc1 (racemic) | > 20 | 0.71 | 
O=C(c1ccc(C(F)(F)F)cc1)N1CCN2C(=O)c3ccccc3C12c1ccc(Cl)cc1 (racemic) | 17 | > 20 | 
O=C(c1ccc(F)cc1)N1CCN2C(=O)c3ccccc3C12c1cccnc1 (racemic) | > 20 | 10 | 
O=C(Cc1ccc(F)cc1)N1CCN2C(=O)c3ccccc3C12c1ccc(Cl)cc1 (racemic) | > 20 | 0.97 | 
O=C(c1ccc(OC(F)(F)F)cc1)N1CCN2C(=O)c3ccccc3C12c1ccc(Cl)cc1 (racemic) | 5.7 | > 20 | 
O=C(c1ccc(F)cc1)N1CCN2C(=O)c3ccccc3C12c1ccccn1 (racemic) | > 20 | > 20 | 
CC(=O)N1CCN2C(=O)c3ccccc3C12c1ccc(Cl)cc1 (racemic) | > 20 | 1.2 | 
O=C1c2ccccc2C2(c3ccc(Cl)cc3)N1CCN2C(=O)C1CC1 (racemic) | > 21 | 4.9 | 
N#CCOc1cccc(C23c4ccccc4C(=O)N2CCN3C(=O)c2ccc(F)cc2)c1 (racemic) | > 17 | 3.4 | 
O=c1n(Cc2nc3ccccc3n2CCCCO)c2cnccc2n1C1CC1 |  |  | Ratio EC50 [22]: 380
NC(=O)COc1ccc(C23c4ccccc4C(=O)N2CCN3C(=O)c2ccc(F)cc2)cc1 (racemic) | 11 | 1 | 
N#CCOc1ccc(C23c4ccccc4C(=O)N2CCN3C(=O)c2ccc(F)cc2)cc1 (racemic) | > 17 | 0.24 | 
O=C(c1ccco1)N1CCN2C(=O)c3ccccc3C12c1ccc(Cl)cc1 (racemic) | 12 | 0.26 | 

Structure (SMILES) | CC50 at 120 h [4] [µM] | EC50 [8] [µM] | also measured
O=C(c1ccc(F)cc1)N1CCN2C(=O)c3ccccc3C12c1ccccc1 (racemic) | > 20 | 1.1 | 
O=C(c1ccc(F)cc1)N1CCN2C(=O)c3ccccc3C12c1ccc(O)cc1 (racemic) | > 20 | 11 | 
CCOc1ccc(C23c4ccccc4C(=O)N2CCN3C(=O)c2ccc(F)cc2)cc1 (racemic) | > 20 | 0.2 | 
O=C(CC1CCCCC1)N1CCN2C(=O)c3ccccc3C12c1ccc(Cl)cc1 (racemic) | 14 | 4.5 | 
COCCOc1cccc(C23c4ccccc4C(=O)N2CCN3C(=O)c2ccc(F)cc2)c1 (racemic) | > 16 | > 16 | 
O=C(NCc1ccccc1)N1CCN2C(=O)c3ccccc3C12c1ccc(Cl)cc1 (racemic) | > 20 | 0.73 | 
O=C(c1ccccc1)N1CCN2C(=O)c3ccccc3C12c1ccc(Cl)cc1 (racemic) | > 20 | 0.45 | 
Cc1ccc(C(=O)N2CCN3C(=O)c4ccccc4C23c2ccc(Cl)cc2)cc1 (racemic) | 17 | 5.8 | 
COCCOc1ccc(C23c4ccccc4C(=O)N2CCN3C(=O)c2ccc(F)cc2)cc1 (racemic) | > 16 | 0.25 | 
COc1ccc(C23c4ccccc4C(=O)N2CCN3C(=O)c2ccc(F)cc2)cc1 (racemic) | > 20 | 0.53 | 
CC(C)Oc1ccc(C23c4ccccc4C(=O)N2CCN3C(=O)c2ccc(F)cc2)cc1 (racemic) | > 20 | 1.1 | 
O=C1c2ccccc2C2(c3ccc(Cl)cc3)N1CCN2c1ccccc1 (racemic) | > 20 | > 20 | 
O=C(c1ccc(F)cc1)N1CCN2C(=O)c3cnccc3C12c1ccc(Cl)cc1 (racemic) | > 18 | 2.7 | 
O=C(c1cccc(Cl)n1)N1CCN2C(=O)c3ccccc3C12c1ccc(Cl)cc1 (racemic) | > 17 | 0.47 | 
COc1ccc(C(=O)N2CCN3C(=O)c4ccccc4C23c2ccc(Cl)cc2)cc1 (racemic) | 16 | > 20 | 
